JNK3 inh: blocks human JNK3 kinase activity; inhibition, % at 8 µM; P53779; AID 746; hit rate 0.61% among 60,000; purified JNK3 kinase activity, HTS; in the data active = inhibition above about 17%;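 also: 0% = DMSO and 100% = reference inhibitor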
Target sequence (P53779 whole entry, looked up): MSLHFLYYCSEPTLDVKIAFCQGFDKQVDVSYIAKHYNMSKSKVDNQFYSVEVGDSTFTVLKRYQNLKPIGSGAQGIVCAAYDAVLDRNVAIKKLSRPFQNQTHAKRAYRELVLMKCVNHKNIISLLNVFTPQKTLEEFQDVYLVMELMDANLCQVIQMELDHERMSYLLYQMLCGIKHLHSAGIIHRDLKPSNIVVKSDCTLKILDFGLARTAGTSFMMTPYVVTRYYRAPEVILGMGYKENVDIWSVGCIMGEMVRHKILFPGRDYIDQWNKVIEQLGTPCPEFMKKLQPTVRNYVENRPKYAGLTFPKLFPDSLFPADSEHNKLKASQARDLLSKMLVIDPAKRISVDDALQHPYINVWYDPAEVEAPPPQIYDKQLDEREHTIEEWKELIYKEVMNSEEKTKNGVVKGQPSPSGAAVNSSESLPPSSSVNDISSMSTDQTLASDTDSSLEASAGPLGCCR
Her2 expr inh: Her2 kinase expression inhibition | P04626 | SKBR-3 HER2 protein level, AlphaScreen, 18-24 h; active compounds read low | HER2 level % of control, % at 10 µM | hit rate 0.69% among 65,000;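 active = HER2 level under 5% of the carrier-only control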;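 also: 100% = DMSO carrier and 0% = 500 nM PU-H71 HSP90 inhibitor; lower value means stronger loss of Her2 protein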
BAP1 block: inhibitors of human BAP1 deubiquitinase; recombinant BAP1, Ub-AMC hydrolysis fluorescence kinetic; active compounds read low; calls only at 20 µM; hit rate 0.48% among 72,000; AID 436;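 active = activity remaining at or below 50% of control, provided the compound also passes the data quality filters; inactive = the rest, including low values that fail the filters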;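 also: 100% = DMSO wells rate and 0% = substrate alone blank rate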
M1 antagonist: M1 muscarinic receptor (rat) antagonism | P08482 | CHO-M1 cells, Fluo-4 calcium, ACh EC80 antagonist mode; active compounds read low | B-score at 10 µM | hit rate 3.4% among 64,000 | AID 628;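 active = calcium fluorescence response, raw or row-and-column corrected B-score, differing from the plate sample mean either way at a set confidence level, mostly lower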
M1 agonist: activates the M1 muscarinic receptor. CHO-M1 cells, Fluo-4 calcium fluorescence, agonist mode; active compounds read high. B-score at 10 µM. hit rate 3% among 64,000. AID 626;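 active = fluorescence rise, raw or as B-score row- and column-corrected plate score, outside the 99.7% band of its plate's samples, either direction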
HEK293 NFkB inh: inhibitors of the PMA/ionomycin-induced NF-kB reporter in HEK293 cells | HEK-293 NF-kB luciferase reporter, luminescence | inhibition, % at 3 µM | hit rate 0.21% among 62,000;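 active = inhibition above the mean of all tested compounds plus 3 SD, cut at about 40% in these data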;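 also: 0% = stimulated DMSO wells and 100% = 10 µM reference inhibitor 5653914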
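Signal: luciferase luminescence; Material: HEK-293 cells with stable firefly luciferase reporter driven by four HIV NF-kB elements; Probe or stimulus: PMA with ionomycin; Replication: tested once; Times: 1 h compound pretreatment, then 16 h stimulation at 37 °C, 5% CO2; Benchmarks: DMSO and 10 µM reference inhibitor; Evaluation: per-plate % inhibition versus controls.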
M1 antag confirm: M1 muscarinic receptor (rat) antagonism, confirmed | hit rate 43% among 1,700 | shares compounds with M1 antagonist | CHO-M1 cells, Fluo-4 calcium, ACh EC80 antagonism; active compounds read low | calcium response (max-min fluorescence) at 10 µM;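 active = calcium response below the same-plate mean of wells given acetylcholine alone at its 80%-effect dose, minus 3 SD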;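 also: raw fluorescence intensity difference in arbitrary instrument units and not normalized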
mGluR4 antag: acts on human mGluR4 in M1 antagonist selectivity test; shares compounds with M1 antagonist; fluorescence response (max-min) at 10 µM; AID 678; CHO-mGluR4 calcium flux, Fluo-4 fluorescence, glutamate EC80; active compounds read low; hit rate 0.9% among 1,700;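 active = fluorescence response below the plate's average for near-maximal glutamate wells, less 3 SD of those wells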;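 also: raw unnormalized fluorescence span taken in the window right after glutamate addition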
* = called active by the depositor; i = inactive; / = no result shown. A selection: hits, their analogues and other compounds. The true share with any hit is near 6.6%.

SMILES | JNK3 inh | Her2 expr inh | BAP1 block | M1 antagonist | M1 agonist | HEK293 NFkB inh | M1 antag confirm | mGluR4 antag
Cc1c(C(=O)OC(C)CCN(C)C)oc2ccccc12 (configuration not stated) | -3 | 83 | i | -13* | -0.6 | 13 | 18* | 261
CCN1CCN(C(C(=O)NC2CCCC2)c2ccc(Cl)cc2)CC1 (configuration not stated) | -2 | 97 | i | -1.5 | 0.11 | -1 | / | /
Cn1ncc(Cl)c1C(=O)Nc1ccc2nc(NC(=O)C3CCCCC3)sc2c1 | / | / | i | / | / | / | / | /
COc1ccccc1N1CCN(C(=O)c2sc3nc(-c4ccccc4)cn3c2C)CC1 | 0 | 90 | i | -3.5* | 0.65 | 25 | 639 | 190
CC(=O)c1ccccc1Oc1nc(CN2CCOCC2)nc2scc(-c3cccs3)c12 | 5 | 62 | i | -2.3* | 0.18 | -3 | 478* | 183
COC(=O)C1=C(C)NC(=S)NC1c1ccc(OCc2ccccc2)cc1 (configuration not stated) | / | / | i | / | / | / | / | /
CCCCOc1ccc(NC2=NC3(CCCCC3)N=C(N)N2)cc1 | 4 | 59 | i | -2.3* | -0.83 | 6 | 458 | 182
Cc1ccc(C2CC(C(F)(F)F)n3nc(C(=O)N(C)C4CCCCC4)c(Cl)c3N2)cc1 (configuration not stated) | / | / | i | / | / | / | / | /
COc1cc(NC(=O)c2cc3ccccc3o2)c(OC)cc1Cl | 4 | 64 | i | -0.0018 | -0.77 | 17 | / | /
O=C(CCN1C(=O)C2C3C=CC(C3)C2C1=O)Nc1ccc2c(c1)OCO2 (configuration not stated) | -13 | 106 | i | -2.6* | 0.31 | 4 | 588 | 211
CCOC(=O)Nc1ccc2c(c1)N(C(=O)CCN(C)C)c1ccccc1S2 | 2 | 38 | i | -10* | -0.095 | 5 | 22* | 251
CC1(C)CC2CC(C)(CN2C(=O)c2cc3nc(-c4cccs4)cc(C(F)(F)F)n3n2)C1 (configuration not stated) | / | / | i | / | / | / | / | /
NC(=O)c1c(NC(=O)CSc2nnc(-c3ccccc3)n2CC2CCCO2)sc2c1CCC2 (configuration not stated) | 12 | 69 | i | / | / | 9 | / | /
C/C=C/Cn1c(SCc2ccccc2)nc2c1c(=O)[nH]c(=O)n2C | 0 | 102 | i | -2.7* | 0.67 | 24 | 589 | 245
COc1ccccc1N1CCN(C(=O)CCCn2c(=O)[nH]c3ccsc3c2=O)CC1 | 14 | 105 | i | -4.2* | -1.4 | 15 | 617 | 222
O=C1CN(c2ccc(Cl)cc2)C(=O)N1 | / | / | i | / | / | / | / | /
CCOc1cc([N+](=O)[O-])cc(C=Nc2ccc3oc(-c4cccc(C)c4)nc3c2)c1O | / | / | i | / | / | / | / | /
Cc1cc(C)c2nc(N3CCC(C(=O)N4CCN(c5ncccn5)CC4)CC3)sc2c1 | 6 | 45 | i | 0.72 | -0.73 | 4 | / | /
O=C1CSC(c2ccc([N+](=O)[O-])cc2)N1CC12CC3CC(CC(C3)C1)C2 (configuration not stated) | / | / | i | / | / | / | / | /
CCOC(=O)c1cccc(N2C(=O)C3C4CCC(C4)C3C2=O)c1 (configuration not stated) | / | / | i | / | / | / | / | /
O=c1c2ccccc2[nH]c(=S)n1CCCN1CCN(C2CCCCC2)CC1 | 1 | 97 | i | -2.3* | 0.24 | -10 | 485* | 232
C=CCN1C(=Nc2cccnc2)SCC1(O)c1ccc(C)cc1 (configuration not stated) | 2 | 36 | i | -2.2* | 2 | 1 | 478* | 203
CCCc1nc(SCc2ccccn2)c2c(=O)n(C)c(=O)n(C)c2n1 | 3 | 87 | i | -1.4* | -1.1 | 0 | 405* | 204
O=C(O)CN1CCOCCOCCN(CC(=O)O)CCOCCOCC1 | 4 | 102 | i | -0.4 | 0.43 | -10 | / | /
CC(C)OC(=O)C(C)OC(=O)c1ccc([N+](=O)[O-])cc1Cl (configuration not stated) | / | / | i | / | / | / | / | /
SMILES | JNK3 inh | Her2 expr inh | BAP1 block | M1 antagonist | M1 agonist | HEK293 NFkB inh | M1 antag confirm | mGluR4 antag
Cc1cc(C)c2nc(N3CCC(C(=O)N4CCCC4)CC3)sc2c1 | 3 | 138 | i | -8* | -0.1 | -1 | 233* | 180
O=C(Nc1ccc(Br)cc1)c1ccc(Oc2ccc([N+](=O)[O-])cc2)cc1 | / | / | i | / | / | / | / | /
Cc1oc2c(c1C(=O)NCc1ccccc1)CCCC2 | 1 | 77 | i | -3.7* | 0.37 | 5 | 643 | 188
O=C1C(=C2CCCCC2)SC(=S)N1Cc1ccco1 | -5 | 73 | i | -7.3* | -1 | 11 | 111* | 206
S=c1[nH]nc(Cc2ccccc2)n1-c1ccccc1 | -8 | 87 | i | -1.6 | -0.3 | 4 | / | /
CC(NC(=O)c1cccnc1)C(c1cccs1)N1CCN(C)CC1 (configuration not stated) | 6 | 86 | i | 0.17 | 0.58 | 0 | / | /
Cc1ccc(C2=NN(S(=O)(=O)c3ccc(C)cc3)C(c3ccc(Br)cc3)C2)cc1 (configuration not stated) | / | / | i | / | / | / | / | /
COC(=O)CCCc1nc2ccccc2s1 | 1 | 96 | i | -2.5* | -1.1 | 14 | 633 | 239
CCOc1ccccc1NC(=O)CN(c1ccc(C)cc1)S(=O)(=O)c1c(C)n[nH]c1C | 2 | 105 | i | -2.4* | -1.2 | 21 | 530 | 242
CCc1ccc(-c2nc(CN3CCC(C(=O)N4CCN(c5ccccc5)CC4)CC3)c(C)o2)cc1 | 0 | -15* | i | -2.9* | 0.72 | 0 | 486* | 255
CCCCC(NS(=O)(=O)c1ccc(C)cc1)C(=O)O (configuration not stated) | / | / | i | / | / | / | / | /
CC(C)COc1nc2ccccc2nc1C(C#N)C(=O)NC1CCCCC1 (configuration not stated) | -2 | 102 | / | 0.12 | -0.26 | / | / | /
CCc1c(O)nc(SCC(=O)Nc2ccccc2OC)[nH]c1=O | -8 | 94 | i | -1* | 0.62 | 9 | 529 | 166
Cn1c(SCc2ccc(Br)cc2)nnc1-c1cccs1 | 1 | 65 | i | -4.4* | 0.4 | -10 | 526 | 204
O=C(O)c1cc(N2C(=O)c3ccc([N+](=O)[O-])cc3C2=O)cc(N2C(=O)c3ccc([N+](=O)[O-])cc3C2=O)c1 | / | / | i | / | / | / | / | /
CCN1CCN(c2ccc(NC(=O)COc3ccccc3Cl)cc2)CC1 | -4 | 98 | i | -9* | 0.0017 | 6 | 322* | 168
COc1ccc(Nc2nc(N3CCCC3)nc3ccccc23)c(OC)c1 | -11 | 13 | i | -8.1* | -0.69 | 16 | 342* | 188
CN1CCN(c2nc(NCCOC34CC5CC(CC(C5)C3)C4)nc(OCC(F)(F)F)n2)CC1 | -5 | 60 | i | -6.2* | -1.1 | 6 | 484* | 190
COc1ccc(OC)c(N2Cc3cc(C)c(C)cc3C2)c1 | 2 | 88 | / | -0.33 | -0.61 | 7 | / | /

High-throughput results deposited in PubChem by several laboratories.
